# Experimental data as given in ChEMBL document CHEMBL1121513, “Separation of potent central and renal dopamine agonist activity in substituted 6-chloro-2,3,4,5-tetrahydro-7,8-dihydroxy-1-phenyl-1H-3-benzazepines” (J Med Chem, 1980).
# Tests used:
# [1] = test system: Canis familiaris; assay: Effective Dose (ED15) required to decrease renal vascular resistance by 15% in anesthetized dogs administered intravenously; format: functional; conditions: Canis lupus familiaris, iv
# Summary of the method: (§1)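 Anesthetized dogs were surgically prepared for electromagnetic measurement of renal and iliac artery blood flow, carotid blood pressure, and ECG-triggered cardiometer heart rate. Drug was infused into an antecubital vein at cumulative, usually threefold increasing doses, 5 min per level. Renal vascular resistance was calculated as mean arterial pressure divided by mean blood flow, with a […] change needed for significance.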
# [2] = species: Canis familiaris; assay: Potency was expressed as the average maximum cumulative dose required to decrease renal vascular resistance by 15%; format: functional, Canis lupus familiaris; summary of the method: as §1
# [3] = species: Rattus norvegicus; assay: Central dopaminergic activity was determined by testing compound for dopamine agonist activity mediated by adenylase cyclase in rat; format: functional, organism-based
# [4] = Renal vasodilator activity was measured between ED20, heart rate (HR) test, and ED15 RVR.; format: functional
# Summary of the method: (§2)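 In anesthetized dogs with electromagnetic renal and iliac blood-flow probes, carotid pressure and ECG-triggered heart rate, drug was given as cumulative iv infusions rising about threefold every 5 min. Resistance was pressure divided by flow. Each ratio divides the dose giving a 30% IVR change, a 20% MABP rise or a 20% HR change by the RVR ED15.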
# [5] = Renal vasodilator activity was measured between ED20, measure of mean arterial blood pressure (MABP) test, and ED15 RVR.; format: functional; summary of the method: as §2
# [6] = Renal vasodilator activity was measured between ED30, measure in iliac vascular resistance (IVR) test, and ED15 RVR; format: functional; summary of the method: as §2
# [7] = test system: Rattus norvegicus; assay: Central dopaminergic activity was determined by testing compound for its ability to produce contralateral rotation in lesioned rat after intracerebrally administration; format: functional
# [8] = test system: Rattus norvegicus; assay: Central dopaminergic activity was determined by testing compound for its ability to produce contralateral rotation in lesioned rat after ip administration; format: functional
# [9] = test system: Canis familiaris; assay: Effective Dose (ED15) required to decrease renal vascular resistance by 15% in anesthetized dogs administered intravenously; d = increase in renal resistance were seen; format: functional, organism-based; conditions: Canis lupus familiaris; summary of the method: as §1
EC50 [3],SMILES,ED15 [1],Average max [2],Selectivity ratio [4],Selectivity ratio [5],Selectivity ratio [6],RD500 [7],RD500 [8],ED15 [9]
18 nM,Oc1ccc(C2CNCCc3c2cc(O)c(O)c3Cl)cc1 (configuration not stated) [FENOLDOPAM],0.3 µg/kg,59%,>6072,>6072,> 6070,0.5 µg/rat,10000 µg/kg,–
500 nM,Oc1ccc(C2CNCCc3cc(O)c(O)cc32)cc1 (configuration not stated),–,–,–,–,–,–,–,Significant increases
–,Oc1cc2c(c(Cl)c1O)CCNCC2c1ccccc1 (configuration not stated),3.5 µg/kg,39%,–,–,–,0.22 µg/rat,300 µg/kg,–
80 nM,Oc1cc2c(cc1O)C(c1ccccc1)CNCC2 (configuration not stated) [SKF-38393],31 µg/kg,19%,–,10,15,0.18 µg/rat,700 µg/kg,–

SMILES,EC50 [3],ED15 [1],Average max [2],Selectivity ratio [4],Selectivity ratio [5],Selectivity ratio [6],RD500 [7],RD500 [8],ED15 [9]
NCCc1ccc(O)c(O)c1 [DOPAMINE],3500 nM,2.7 µg/kg,36%,141,113,56,–,–,–
